The whole screen tested about 300,000 compounds, of which about 4,400 (1.5%) were called active.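 How the source made its calls: active means mean inhibition across valid replicates above about 55% (limit read from the data); inconclusive means mean below that limit but half or more replicates reach it; inactive means mean below it, under half of replicates reach it.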 The entries come from a sample that favours actives as a whole.
Assay: inhibitors of intracellular T. cruzi growth, primary screen, luminescence, NIH3T3 host cells (AID 1885);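 further: signal also drops with host cell toxicity which is not excluded here; 0% = plate median of DMSO wells and 100% = zero luminescence signal; higher percent means less beta-gal luminescence so fewer parasites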
Conditions: T. cruzi beta-gal in NIH3T3, luminescence, 90 h; stronger effect = higher value; concentration not given here
Method in brief: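 Material: NIH/3T3 host cells with β-galactosidase reporter T. cruzi; Input: 5,000 host fibroblasts per well; Medium: DMEM, 2% fetal bovine serum; Compound: 50 nL DMSO compound solution per well; Schedule: 3 h host attachment, then at least 90 h co-culture; Detection: luminescent β-galactosidase signal after 60 min lysis.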

| SMILES | inhibition |
| --- | --- |
| Cc1ccc(Nc2c3c(nc4ccccc24)CCC3)cc1 | 39.2% (inactive) |
| O=C(N1CCCC1)C12CC3CC(C1)CC(C(=O)N1CCCC1)(C3)C2 | -14.8% (inactive) |
| COc1ccc2nc(N3CCN(C(=O)c4ccc([N+](=O)[O-])o4)CC3)sc2c1 | 60.2% (active) |
| COC(=O)C(C)Sc1ccc2nnc(-c3cccc(F)c3)n2n1 (configuration not stated) | 19% (inactive) |
| O=C(NC(=S)N1CCCCC1c1cccnc1)c1ccccc1 (configuration not stated) | 46.1% (inactive) |
| COc1ccc(Cl)cc1NC(=O)CN(C)C(=O)c1cc2ccccc2cc1OC | 12.8% (inactive) |
| Cc1ccc(-c2nn(-c3ccccc3)cc2/C=N/NC(=O)c2ccc3c(c2)OCO3)cc1 | 28% (inactive) |
| Cc1ccc(-c2nnc(SCC(=O)N/N=C/c3cccs3)n2-c2ccc(C)cc2)cc1 | 12.8% (inactive) |
| CCC(C)(C)n1nnnc1C(c1cccs1)N1CCN(c2nc3ccccc3s2)CC1 (configuration not stated) | 66.6% (active) |
| CCCNC(=O)c1c(N)n(-c2ccc(S(N)(=O)=O)cc2)c2nc3ccccc3nc12 | -22.9% (inactive) |
| N#Cc1cc([N+](=O)[O-])ccc1Oc1cccc(/C=N/NC(=O)c2ccc(Cl)cc2)c1 | 74.5% (active) |
| COc1cc2nc(Cl)nc(NCCO)c2cc1OC | -12.7% (inactive) |
| COc1cccc(COC(=O)C2CCN(S(=O)(=O)c3ccc(Cl)cc3)CC2)c1OC | -3.47% (inactive) |
| CC1=C/C(=N\OS(=O)(=O)c2ccccc2)C=CC1=O | 68.7% (active) |
| CCC(=O)Nc1ccc(C(=O)Nc2cccc(OC)c2)cc1 | -19% (inactive) |
| COc1cccc2sc(N(CCCN(C)C)C(=O)C(c3ccccc3)c3ccccc3)nc12 | 31.5% (inactive) |
| O=C(COC(=O)c1c2c(nc3ccccc13)/C(=C\c1cccs1)CCC2)Nc1ccccc1Cl | 54.9% (active) |
| CC(=O)c1sc(N/N=C/c2ccc(C(C)C)cc2)nc1C | 65.4% (active) |
| CC(C)(C)c1ccc(C(=O)NCCn2c(N)c(C#N)c3nc4ccccc4nc32)cc1 | -43.8% (inactive) |
| CCNS(=O)(=O)c1ccc(NC(=O)Nc2cccc(OC)c2)cc1 | -9.54% (inactive) |
| CC1(C)S[C@@H]2[C@H](N=CN3CCCCCC3)C(=O)N2[C@H]1C(=O)O | 4.45% (inactive) |
| CCCCn1c(N)c(N(CCOC)C(=O)c2cccc(S(=O)(=O)N(C)c3ccccc3)c2)c(=O)[nH]c1=O | 2.71% (inactive) |
| Cc1oc(C)c(C(=O)NCCCC(=O)O)c1C(=O)NCCCC(=O)O | -21.2% (inactive) |

| SMILES | inhibition |
| --- | --- |
| COC(=O)c1c(C)cc(O)c(C)c1O | -2.6% (inactive) |
| CCN(CC(=O)Nc1c(F)cccc1F)C(=O)c1ccc(-c2ccccc2)cc1 | -22.3% (inactive) |
| Cc1cc(C)nc(N/N=C/c2ccc([N+](=O)[O-])o2)n1 | 26.9% (inactive) |
| O=C(CN1CCN(S(=O)(=O)c2ccc(F)cc2)CC1)Nc1ccccc1F | 4.08% (inactive) |
| O=C1[C@H]2[C@@H](c3ccc(F)cc3)N3C(=O)N(c4ccc(C(F)(F)F)cc4)C(=O)[C@@]3(Cc3ccccc3)[C@H]2C(=O)N1C1CCCCC1 | 36.5% (inactive) |
| COc1cccc(NC(=S)NCc2ccccn2)c1 | 4.96% (inactive) |
| COc1ccccc1CCNC(=O)CN1C(=O)NC2(CCCC2)C1=O | -8.97% (inactive) |
| O=C(Nc1cccc2cccnc12)c1cccc(Cl)c1 | -33.4% (inactive) |
| COc1ccc(CCNC(=O)COC(=O)/C=C/c2cccs2)cc1OC | -3.17% (inactive) |
| O=C(Nc1cc2c3c(c1)C1CCCC1CN3CC1CCCC21)c1ccc([N+](=O)[O-])cc1 (configuration not stated) | 82.1% (active) |
| COc1ccc(CNS(=O)(=O)c2cc3c4c(c2)CCN4C(=O)CC3)cc1 | -11.2% (inactive) |
| COc1ccc(C(=O)C2CCCN(Cc3ccc4nonc4c3)C2)c(C)c1 (configuration not stated) | 20% (inactive) |
| CCN(CC(=O)Nc1cc(Cl)ccc1C)C(=O)CN1C(=O)NC2(CCCC2)C1=O | 2.7% (inactive) |
| FC(F)(F)c1cccc(-c2nc(COc3ccc(Cl)cc3Cl)no2)c1 | 1.05% (inactive) |
| CCN(CC)c1ccc(S(=O)(=O)N2CCCCC2)cc1NC(=O)C1=COCCO1 | 61% (active) |
| CC(=O)c1cc(CN2CCC(n3nccc3NC(=O)c3ccccc3Cl)CC2)cs1 | 9.08% (inactive) |
| O=C(Nc1cc(Cl)ccc1N1CCOCC1)c1ccc(N2CCCC2=O)cc1 | -1.5% (inactive) |
| Clc1ccc(-c2cc(-c3ccccn3)on2)c(Cl)c1 | 14.9% (inactive) |
| CSc1n[nH]c(=S)n1N | -10.3% (inactive) |
| Cc1ccccc1OCC(=O)NNC(=O)c1ccc(-n2cncn2)c([N+](=O)[O-])c1 | 14.2% (inactive) |
| CCCCn1c(N)c(N(CC(C)C)C(=O)CSc2ccc([N+](=O)[O-])cc2)c(=O)[nH]c1=O | 6.23% (inactive) |
| COc1ccc(-c2cc(C(=O)N/N=C/c3cccnc3)c3ccccc3n2)c(OC)c1 | -3.19% (inactive) |
| CCCn1nc(C(=O)NNC(=O)CSCC(=O)Nc2cc(C)on2)c2ccccc2c1=O | -11.5% (inactive) |

| SMILES | inhibition |
| --- | --- |
| COc1ccc(C(=O)CN2C(=O)NC3(CCc4ccccc43)C2=O)c(OC)c1 (configuration not stated) | 1.63% (inactive) |
| O=C(Cn1cnc2c(cnn2-c2ccccc2)c1=O)NCc1ccccc1 | -38.8% (inactive) |
| COc1cc(OC)c(C(=O)OC(C)C(=O)Nc2cc(C(F)(F)F)ccc2Cl)cc1OC (configuration not stated) | 18.6% (inactive) |
| NC(=S)N/N=C/c1coc2cc(Cl)ccc2c1=O | -10.9% (inactive) |
| CCCCCCc1ccc(O)cc1O | 63.7% (active) |
| Brc1ccc(-c2csc(N/N=C/c3ccc4c(c3)OCO4)n2)cc1 | 31.5% (inactive) |
| O=C(NNS(=O)(=O)c1ccc([N+](=O)[O-])cc1)C1CCCCC1 | -10.2% (inactive) |
| COc1ccc(NS(=O)(=O)c2cc(NC(=O)/C=C/c3cc(OC)c(OC)c(OC)c3)ccc2N2CCCCC2)cc1 | 54.8% (active) |
| CCOC(=O)C1=C(C)Nc2sc(C(=O)c3ccc(Br)cc3)c(N)c2C1c1ccc(C(=O)OC)cc1 (configuration not stated) | 76.1% (active) |
| Cc1ccccc1C(=O)NCC(c1ccco1)N1CCc2ccccc21 (configuration not stated) | 12% (inactive) |
| COc1ccc(CNc2ccc3c(c2)CCC3)cc1OC | 65.6% (active) |
| O=C(NNS(=O)(=O)c1ccc(F)cc1)C1CCCCC1 | -13.6% (inactive) |
| COc1ccc(N(CC(=O)N2CCOCC2)S(=O)(=O)c2ccccc2)cc1Cl | -3.61% (inactive) |
| Cc1ccccc1NC(=O)C(C)OC(=O)CCC(=O)N(CC(C)C)c1c(N)n(CC(C)C)c(=O)[nH]c1=O (configuration not stated) | 0.843% (inactive) |
| Cc1c(-c2ccccc2)nc(N)c(C#N)c1-c1cccs1 | 0.738% (inactive) |
| Cc1cccc([C@@H]2[C@@H]3C(=O)N(Cc4ccccc4)C(=O)[C@@H]3[C@]3(Cc4ccc(Cl)cc4)C(=O)N(c4cccc(Cl)c4)C(=O)N23)c1 | -3.42% (inactive) |
| Cc1ccc(OCCNC(=O)CCNS(=O)(=O)c2ccc(Br)cc2)cc1 | -1.12% (inactive) |
| Cc1cc(NC(=O)CCC2COc3ccccc3O2)no1 (configuration not stated) | 1.39% (inactive) |
| CC(=O)c1ccc(S(=O)(=O)N2CCN(C(=O)/C=C/c3ccc4ccccc4n3)CC2)cc1 | 20.6% (inactive) |
| CCN(CC(=O)NCc1cccs1)S(=O)(=O)c1ccc(NC(C)=O)cc1 | -2.26% (inactive) |
| OCCNc1nc(Nc2ccc(Cl)c(Cl)c2)nc2ccccc12 | 64.3% (active) |
| Cc1csc(=O)n1CC(=O)OCC(=O)N(CC(C)C)c1c(N)n(Cc2ccccc2)c(=O)[nH]c1=O | -7.8% (inactive) |
| O=C(COc1ccccc1)Nc1ccc(F)cc1 | -10.9% (inactive) |

| SMILES | inhibition |
| --- | --- |
| CC(C)Oc1c(Br)cc(Br)cc1/C=N/NC(N)=S | 66.9% (active) |
| COc1ccccc1OCCn1c(SCC(N)=O)nc2ccccc21 | -6.95% (inactive) |
| Cc1cccc(CN2CCC(CNC(=O)Nc3ccc(F)c(Cl)c3)CC2)c1 | 46.2% (inactive) |
| OC(CNCC1CCCO1)Cn1c2ccc(Br)cc2c2cc(Br)ccc21 (configuration not stated) | 55.2% (active) |
| COc1ccc(OC)c(C(c2nnnn2C(C)(C)C)N2CCc3ccccc3C2)c1 (configuration not stated) | 63.1% (active) |
| O=C(NNC(=O)c1cc(-c2ccccc2Cl)nc2ccccc12)c1csc(N2CCOCC2)n1 | -2.25% (inactive) |
| CC(C(=O)NCC1CCCCC1)N(C)Cc1cccc(Cl)c1 (configuration not stated) | 10.6% (inactive) |
| CCCN(CC(=O)Nc1ccccc1OC)C(=O)CCC(=O)c1ccc(F)cc1 | 0.665% (inactive) |
| CC(Nc1nc(N2CCN(CCO)CC2)nc2ccccc12)c1ccccc1 (configuration not stated) | -7.35% (inactive) |
| CCCCCCCN=C(C)c1ccccc1O | 2.33% (inactive) |
| O=C(CCNC(=O)c1ccc(Br)cc1)Nc1cccc(S(=O)(=O)N2CCCCC2)c1 | 3.39% (inactive) |
| CCCc1nc2c(c(=O)c3ccccc3n2C)c(=O)n1-c1cc(C)cc(C)c1 | 34.2% (inactive) |
| COc1ccccc1C(=O)COC(=O)CSCC(=O)Nc1cc(C)on1 | -6.4% (inactive) |
| Cc1nc(Nc2ccccc2F)c2nnn(Cc3ccccc3Cl)c2n1 | -8.04% (inactive) |
| COc1ccc(CNC(=O)CNC(=O)c2sc3ccccc3c2Cl)cc1OC | 13.1% (inactive) |
| O=c1oc(/C=C/c2ccccc2)nc2ccccc12 | -17.7% (inactive) |
| Cc1nc2ccccc2nc1N/N=C/c1ccc(O)cc1O | 60% (active) |
| c1ccc(COc2ccccc2CNCc2cccnc2)cc1 | 69.7% (active) |
| O=C(/C(=C/c1cccc(Cl)c1)c1nc2ccccc2[nH]1)c1ccccc1 | 68.4% (active) |
| CCOc1ccc(/C=N/NC(N)=S)cc1 | 15.1% (inactive) |
| COCCNc1nc(-c2ccccc2)nc2c1oc1ccccc12 | 36.8% (inactive) |
| CCOC(=O)c1sc(=S)n2c1[nH]c(=O)c1ccc(C(=O)OC)cc12 | 4.87% (inactive) |
| CSc1ccccc1NC(=O)C(C)N1C(=O)c2ccccc2S1(=O)=O (configuration not stated) | -1.05% (inactive) |

Reference: PubChem BioAssay AID1885 (Broad Institute, 2009)
